From ChEMBL document CHEMBL1153184, “Drug design and synthesis of a novel kappa opioid receptor agonist with an oxabicyclo[2.2.2]octane skeleton and its pharmacology” (Bioorg Med Chem Lett, 2010)
The source made the active and inactive calls. The rule behind the calls is not given here.

How the values were obtained:
[1] = biological target: Kappa-type opioid receptor (Cavia porcellus, UniProt P41144); experiment: Displacement of [3H]U69593 from guinea pig cerebellum kappa opioid receptor; type: tissue-based
Chain of Kappa-type opioid receptor (P41144 whole entry): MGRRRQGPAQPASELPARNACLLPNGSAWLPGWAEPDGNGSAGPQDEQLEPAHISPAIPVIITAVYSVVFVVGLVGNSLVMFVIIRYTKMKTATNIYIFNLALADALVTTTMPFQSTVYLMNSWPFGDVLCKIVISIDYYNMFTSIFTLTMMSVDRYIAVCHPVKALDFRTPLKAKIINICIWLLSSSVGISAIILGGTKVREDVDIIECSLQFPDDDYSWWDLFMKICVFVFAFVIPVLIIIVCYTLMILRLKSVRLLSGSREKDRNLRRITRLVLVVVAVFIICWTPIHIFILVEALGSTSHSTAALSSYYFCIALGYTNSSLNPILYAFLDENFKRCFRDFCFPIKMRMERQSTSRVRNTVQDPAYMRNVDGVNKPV
Outline: (§1)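 Radioligand competition binding in duplicate on guinea-pig brain homogenate. Cerebellum was used for κ and forebrain for μ and δ. Affinity was expressed as Ki.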

Mu-type opioid receptor = Mu-type opioid receptor (Cavia porcellus, UniProt P97266); experiment: Displacement of [3H]DAMGO from guinea pig forebrain mu opioid receptor; outline: as §1
Chain of Mu-type opioid receptor (P97266 whole entry): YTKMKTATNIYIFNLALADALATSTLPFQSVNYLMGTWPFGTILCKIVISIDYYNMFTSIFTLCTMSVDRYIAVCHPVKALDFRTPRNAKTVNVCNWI

[2] = Displacement of [3H]NTI from guinea pig forebrain delta opioid receptor; set-up: species or system Cavia porcellus
Outline: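 Radioligand competition binding in duplicate on guinea-pig brain homogenate. Cerebellum was used for κ and forebrain for μ and δ. The μ tracer was [³H]DAMGO, δ was [³H]NTI and κ was [³H]U-69,593. Affinity was expressed as Ki.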

Mus musculus [3] = experiment: Antinociceptive activity in sc dosed mouse assessed as inhibition of acetic acid-induced writhing response at 0.03 mg/kg in presence of 0.3 mg/kg mu opioid receptor antagonist naloxone; type: functional, organism-based
Mus musculus [4] = experiment: Antinociceptive activity in sc dosed mouse assessed as inhibition of acetic acid-induced writhing response; type: functional
Mus musculus [5] = experiment: Antinociceptive activity in sc dosed mouse assessed as inhibition of acetic acid-induced writhing response at 0.03 mg/kg in presence of 3 mg/kg delta opioid receptor antagonist NTI; type: functional, organism-based
Mus musculus [6] = experiment: Antinociceptive activity in sc dosed mouse assessed as inhibition of acetic acid-induced writhing response at 0.03 mg/kg in presence of 20 mg/kg kappa opioid receptor antagonist nor-BNI; type: functional, organism-based

Row | SMILES | Ki [1] | Ki (Mu-type opioid receptor) | Ki [2] | Activity (Mus musculus [3]) | Activity (Mus musculus [4]) | ED50 (Mus musculus [4]) | Activity (Mus musculus [5]) | Activity (Mus musculus [6])
1 | CN(C(=O)/C=C/c1ccco1)[C@@H]1CC[C@@]2(O)[C@H]3Cc4ccc(O)c5c4[C@@]2(CCN3CC2CC2)[C@H]1O5 | 0.225 nM | 0.582 nM | 96.5 nM |  |  |  |  | 
2 | O=C(Nc1ccccc1)[C@H]1O[C@@]23CC[C@]1(O)[C@@H]1Oc4c(O)ccc5c4[C@@]12CCN(CC1CC1)[C@@H]3C5 | 0.111 nM | 0.212 nM | 2.73 nM | Active | Dose-dependent effect | 6.3 µg/kg | Active | inactive
3 | O=C(Nc1ccccc1)[C@@H]1O[C@@]23CC[C@@]1(O)[C@@H]1Oc4c(O)ccc5c4[C@@]12CCN(CC1CC1)[C@@H]3C5 | 0.152 nM | 0.205 nM | 3.23 nM |  |  |  |  | 
4 | O=C1CC[C@@]2(O)[C@H]3Cc4ccc(O)c5c4[C@@]2(CCN3CC2CC2)[C@H]1O5 [NALTREXONE] |  |  | 20.7 nM |  |  |  |  | 
